Data: ChEMBL document CHEMBL1938298, “Synthesis and characterization of [¹²⁵I]2-iodo N-[(S)-{(S)-1-methylpiperidin-2-yl}(phenyl)methyl]3-trifluoromethyl-benzamide as novel imaging probe for glycine transporter 1” (Bioorg Med Chem, 2011)
pIC50: −log10 of the molar value. Calls of active or inactive are those of the source. The calls are words filed in the database; no cut-off is given here.

What was measured:
Pancreas = assay: Drug uptake in ddY mouse pancreas at 11.1 kBq, iv after 180 min by gamma counting; format: ADME, organism-based; conditions: in vivo, 3 h
Summary of the method: (§1)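 Male ddY mice (6 weeks, 30–35 g) were given about 11.1 kBq of [125I]tracer in 0.1 mL i.v. via the tail vein. At each time point the animals were killed and organs dissected, weighed and gamma-counted. Uptake is expressed as % injected dose per gram of tissue, mean ± SD, n = 5–6.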

Blood = assay: Drug uptake in ddY mouse blood at 11.1 kBq, iv after 60 min by gamma counting; format: ADME, organism-based; conditions: in vivo, 1 h
Summary of the method: (§2)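 Male ddY mice (6 weeks, 30–35 g) received about 11.1 kBq [125I]tracer in 0.1 mL i.v. via tail vein. Killed at set times, organs dissected and weighed, radioactivity gamma counted. Reported as % injected dose/g tissue, mean ± SD, n = 5–6.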

Intestine = assay: Drug uptake in ddY mouse intestine at 11.1 kBq, iv after 15 min by gamma counting; format: ADME, organism-based; conditions: in vivo; summary of the method: as §2
Kidney = assay: Drug uptake in ddY mouse kidney at 11.1 kBq, iv after 30 min by gamma counting; format: ADME, organism-based; conditions: in vivo, 0.5 h; summary of the method: as §1
[1] = target: T1, Sodium- and chloride-dependent glycine transporter 1 (Rattus norvegicus) (UniProt P28572); assay: Binding affinity to GlyT1 in rat brain hippocampus at 0.03 to 0.04 nM preincubated for 20 mins in binding buffer before compound addition measured after 30 mins by autoradiography in presence of 10 mM GlyT1 substrate glycine relative to control; format: tissue-based; conditions: tested as the 125I-labelled form
T1 sequence (whole entry): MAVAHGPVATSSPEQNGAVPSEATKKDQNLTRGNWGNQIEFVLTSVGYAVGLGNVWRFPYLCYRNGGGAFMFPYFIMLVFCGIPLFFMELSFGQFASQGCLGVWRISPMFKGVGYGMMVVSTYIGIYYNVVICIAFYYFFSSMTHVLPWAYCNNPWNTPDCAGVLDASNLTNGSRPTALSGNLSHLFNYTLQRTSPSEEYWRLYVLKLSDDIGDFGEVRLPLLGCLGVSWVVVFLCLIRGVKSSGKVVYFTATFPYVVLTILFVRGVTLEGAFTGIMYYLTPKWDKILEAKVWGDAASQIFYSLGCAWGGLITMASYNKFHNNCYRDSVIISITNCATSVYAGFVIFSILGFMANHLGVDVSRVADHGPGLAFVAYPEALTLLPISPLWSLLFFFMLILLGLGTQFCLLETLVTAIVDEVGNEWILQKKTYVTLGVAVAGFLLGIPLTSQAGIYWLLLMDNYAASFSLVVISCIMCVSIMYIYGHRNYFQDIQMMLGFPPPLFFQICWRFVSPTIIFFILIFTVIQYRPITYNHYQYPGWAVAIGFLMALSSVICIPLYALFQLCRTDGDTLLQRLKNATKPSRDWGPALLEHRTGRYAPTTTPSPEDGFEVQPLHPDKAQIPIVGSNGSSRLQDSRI
Summary of the method: (§3)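 Rat brain sagittal sections (20 µm) preincubated 20 min at 25 °C in Tris-HCl buffer pH 7.5 (NaCl, KCl, MgCl2, CaCl2), then 30 min at 25 °C with [125I] tracer (100 kBq, 0.03–0.04 nM) plus competitor (10 µM; glycine 1 or 10 mM). Cold washes, imaging plate 3 days, ROI PSL minus background per mm². % control from ≥triplicate slices, three rats.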

[2] = target: T2, Sodium- and chloride-dependent glycine transporter 1 (Homo sapiens, UniProt P48067); assay: Inhibition of GlyT1 in human JAR cells assessed as inhibition of [3H]glycine uptake preincubated for 1 mins measured after 2 hrs by liquid scintillation counting; format: cell-based
T2 sequence (P48067 whole entry): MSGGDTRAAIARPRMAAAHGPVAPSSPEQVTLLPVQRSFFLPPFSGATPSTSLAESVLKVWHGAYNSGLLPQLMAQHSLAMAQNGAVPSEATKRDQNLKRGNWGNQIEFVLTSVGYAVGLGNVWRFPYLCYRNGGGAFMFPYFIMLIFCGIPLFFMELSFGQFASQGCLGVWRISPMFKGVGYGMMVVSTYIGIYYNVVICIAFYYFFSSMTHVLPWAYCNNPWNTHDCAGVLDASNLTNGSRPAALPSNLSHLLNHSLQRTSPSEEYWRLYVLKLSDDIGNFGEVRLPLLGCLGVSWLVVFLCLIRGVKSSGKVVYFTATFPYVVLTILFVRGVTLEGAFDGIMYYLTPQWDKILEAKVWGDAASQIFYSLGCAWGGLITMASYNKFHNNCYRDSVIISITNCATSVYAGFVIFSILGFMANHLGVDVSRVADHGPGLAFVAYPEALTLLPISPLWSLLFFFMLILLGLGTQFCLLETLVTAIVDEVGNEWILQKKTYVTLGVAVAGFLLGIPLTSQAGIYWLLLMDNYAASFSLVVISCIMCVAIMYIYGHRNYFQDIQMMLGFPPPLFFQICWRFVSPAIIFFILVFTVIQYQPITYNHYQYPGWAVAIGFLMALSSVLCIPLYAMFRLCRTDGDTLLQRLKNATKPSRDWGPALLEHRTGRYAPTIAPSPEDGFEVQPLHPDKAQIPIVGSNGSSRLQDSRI
Summary of the method: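 [3H]glycine (final 10 µM) was added for 2 h at room temperature; nonspecific uptake was defined with 10 mM glycine. Cells were lysed in NaOH and counted by liquid scintillation. IC50 values are from at least three measurements, mean ± SEM.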

[3] = target: T1, Sodium- and chloride-dependent glycine transporter 1 (Rattus norvegicus); assay: Binding affinity to GlyT1 in rat brain cerebellum at 0.03 to 0.04 nM preincubated for 20 mins in binding buffer before compound addition measured after 30 mins by autoradiography in presence of 10 mM GlyT1 substrate glycine relative to control; format: tissue-based; conditions: tested as the 125I-labelled form; summary of the method: as §3
Mus musculus [4] = assay: In vivo binding affinity to GlyT1 in ddY mouse brain cerebellum at 200 kBq, iv after 60 mins by autoradiography relative to control; format: functional, organism-based; conditions: tested as the 125I-labelled form
Summary of the method: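 Ex vivo autoradiography in mice given 200 kBq [125I]tracer i.v. and killed at 60 min. Brains were removed, frozen on dry ice and cut into 20 µm sagittal cryosections, which were exposed to an imaging plate for 7 days. Regional signal was quantified as PSL/mm² (n = 5) and compared to control by Kruskal–Wallis with Dunn's post-test.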

Mus musculus [5] = assay: In vivo binding affinity to GlyT1 in ddY mouse brain cortex at 33.3 kBq, iv after 30 mins in presence of SSR504734 2 mg/kg, iv administered 15 mins prior to compound administration relative to control; format: functional, organism-based; set-up: dose 2 mg/kg; conditions: tested as the 125I-labelled form
Summary of the method: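 Blocking study in male ddY mice (6 weeks, 30–35 g). The blocker (2 mg/kg in 30% DMSO/saline) was injected i.v. 15 min before about 33.3 kBq [125I]tracer i.v.; mice were killed at 30 or 60 min. Brains were divided into cortex, corpus callosum, hippocampus, thalamus, midbrain, medulla and cerebellum, weighed and gamma-counted as % dose/g. Values are mean ± SD, n = 5–6, compared to control by Kruskal–Wallis with Dunn's post-test.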

[6] = target: T1, Sodium- and chloride-dependent glycine transporter 1 (Rattus norvegicus); assay: Binding affinity to GlyT1 in rat brain midbrain at 0.03 to 0.04 nM preincubated for 20 mins in binding buffer before compound addition measured after 30 mins by autoradiography in presence of 10 mM GlyT1 substrate glycine relative to control; format: tissue-based; conditions: tested as the 125I-labelled form

Compound | Drug uptake (Pancreas) [% ID/g] | Drug uptake (Blood) [% ID/g] | Drug uptake (Intestine) [% ID/g] | Drug uptake (Kidney) [% ID/g] | Activity [1] [%] | pIC50 [2] | Activity [3] [%] | Activity (Mus musculus [4]) | Activity (Mus musculus [5]) | Activity [6] [%]
CN1CCCC[C@H]1[C@@H](NC(=O)c1cccc(C(F)(F)F)c1[125I])c1ccccc1 | 4.84 | 0.8 | 3.25 | 10.22 |  |  |  |  |  | 
CN1CCCC[C@H]1[C@@H](NC(=O)c1cccc(C(F)(F)F)c1I)c1ccccc1 |  |  |  |  | 71.5 | 8.63 | 44.9 | Active | inactive | 52.1
